Reference: ChEMBL document CHEMBL1159084, “Synthesis and structure-activity relationship of 1,2,4-triazole-containing diarylpyrazolyl carboxamide as CB1 cannabinoid receptor-ligand” (Bioorg Med Chem, 2010)

Molecular target: Cannabinoid receptor 1 (Rattus norvegicus, UniProt P20272)
Experiment: Displacement of [3H]CP-55940 from CB1 receptor in Sprague-Dawley rat cerebellar membrane
Design: species or system Cerebellum
Outline: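 Membranes came from cerebella of male Sprague Dawley rats (200–300 g), homogenized in TME buffer (50 mM Tris–HCl, 1 mM EDTA, 3 mM MgCl2, pH 7.4) and spun at 48,000g for 30 min at 4 °C. They were incubated 1 h at 30 °C in TME with 0.5% fatty-acid-free BSA, then filtered on PEI-soaked GF/B, washed and counted by scintillation. IC50 values are from single determinations.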

Cannabinoid receptor 1, sequence (P20272 whole entry): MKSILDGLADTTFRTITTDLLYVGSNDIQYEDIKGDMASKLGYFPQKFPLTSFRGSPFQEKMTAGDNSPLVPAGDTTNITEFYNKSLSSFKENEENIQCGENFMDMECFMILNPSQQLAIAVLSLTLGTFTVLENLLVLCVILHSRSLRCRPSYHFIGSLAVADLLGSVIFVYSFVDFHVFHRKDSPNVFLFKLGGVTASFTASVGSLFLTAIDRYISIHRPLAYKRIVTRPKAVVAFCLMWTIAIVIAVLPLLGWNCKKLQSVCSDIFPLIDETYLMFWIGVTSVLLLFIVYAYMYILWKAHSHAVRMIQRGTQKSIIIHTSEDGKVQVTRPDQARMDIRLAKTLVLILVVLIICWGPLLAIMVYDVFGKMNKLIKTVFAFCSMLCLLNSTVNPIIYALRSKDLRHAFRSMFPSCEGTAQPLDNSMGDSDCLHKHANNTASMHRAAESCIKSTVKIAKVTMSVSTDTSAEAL

| SMILES | IC50 |
| --- | --- |
| CCC(C)(C)NC(=O)c1nn(-c2ccccc2Cl)c(-c2ccc(Br)cc2)c1Cn1cncn1 | 8.99 nM |
| O=C(NCc1ccccn1)c1nn(-c2ccc(Cl)cc2Cl)c(-c2ccc(Cl)cc2)c1Cn1cncn1 | 74.8 nM |
| O=C(NCc1ccccc1)c1nn(-c2ccccc2Cl)c(-c2ccc(Cl)cc2)c1Cn1cncn1 | 14.1 nM |
| O=C(c1nn(-c2ccc(Cl)cc2Cl)c(-c2ccc(Cl)cc2)c1Cn1cncn1)N1CCN(c2ncccn2)CC1 | 56 nM |
| O=C(NC1(c2ccccc2)CC1)c1nn(-c2ccc(Cl)cc2Cl)c(-c2ccc(Cl)cc2)c1Cn1cncn1 | 5.1 nM |
| O=C(NN1CCCCC1)c1nn(-c2ccccc2Cl)c(-c2ccc(Br)cc2)c1Cn1cncn1 | 5.23 nM |
| CCN1CCN(C(=O)c2nn(-c3ccccc3Cl)c(-c3ccc(Cl)cc3)c2Cn2cncn2)CC1 | 1050 nM |
| O=C(NC1(C(F)(F)F)CCC1)c1nn(-c2ccc(Cl)cc2Cl)c(-c2ccc(Br)cc2)c1Cn1cncn1 | 3.87 nM |
| O=C(NC1(c2ccc(Cl)cc2)CC1)c1nn(-c2ccc(Cl)cc2Cl)c(-c2ccc(Cl)cc2)c1Cn1cncn1 | 5.09 nM |
| CCC(C)(C)NC(=O)c1nn(-c2ccc(Cl)cc2Cl)c(-c2ccc(Cl)cc2)c1Cn1cncn1 | 3.01 nM |
| O=C(NC1(C(F)(F)F)CCC1)c1nn(-c2ccccc2Cl)c(-c2ccc(Cl)cc2)c1Cn1cncn1 | 5.14 nM |
| CC(NC(=O)c1nn(-c2ccc(Cl)cc2Cl)c(-c2ccc(Br)cc2)c1Cn1cncn1)C(C)(C)C (stereo not given) | 4.1 nM |
| O=C(NC1CCCCCC1)c1nn(-c2ccccc2Cl)c(-c2ccc(Cl)cc2)c1Cn1cncn1 | 9.7 nM |
| CC(NC(=O)c1nn(-c2ccc(Cl)cc2Cl)c(-c2ccc(Cl)cc2)c1Cn1cncn1)c1ccc(Cl)cc1Cl (stereo not given) | 2.6 nM |
| O=C(c1nn(-c2ccc(Cl)cc2Cl)c(-c2ccc(Br)cc2)c1Cn1cncn1)N1CCN(c2ncccn2)CC1 | 27.7 nM |
| O=C(c1nn(-c2ccccc2Cl)c(-c2ccc(Cl)cc2)c1Cn1cncn1)N1CCN(c2cccc(Cl)c2)CC1 | 4.08 nM |
| O=C(NC1CCCCCC1)c1nn(-c2ccc(Cl)cc2Cl)c(-c2ccc(Br)cc2)c1Cn1cncn1 | 8.49 nM |

| SMILES | IC50 |
| --- | --- |
| O=C(NC1(c2ccccc2)CC1)c1nn(-c2ccc(Cl)cc2Cl)c(-c2ccc(Br)cc2)c1Cn1cncn1 | 7.86 nM |
| O=C(NCc1ccccc1)c1nn(-c2ccc(Cl)cc2Cl)c(-c2ccc(Br)cc2)c1Cn1cncn1 | 13 nM |
| C[C@H]1CC[C@H](NC(=O)c2nn(-c3ccc(Cl)cc3Cl)c(-c3ccc(Cl)cc3)c2Cn2cncn2)CC1 | 14.2 nM |
| O=C(NN1CCCCC1)c1nn(-c2ccc(Cl)cc2Cl)c(-c2ccc(Cl)cc2)c1Cn1cncn1 | 3.83 nM |
| O=C(NC1(C(F)(F)F)CC1)c1nn(-c2ccc(Cl)cc2Cl)c(-c2ccc(Cl)cc2)c1Cn1cncn1 | 4.5 nM |
| N#CC1(NC(=O)c2nn(-c3ccccc3Cl)c(-c3ccc(Br)cc3)c2Cn2cncn2)CC1 | 19.6 nM |
| C[C@H]1CCCC[C@@H]1NC(=O)c1nn(-c2ccc(Cl)cc2Cl)c(-c2ccc(Cl)cc2)c1Cn1cncn1 | 12.9 nM |
| O=C(NNC(=O)C1(c2ccc(Cl)cc2)CC1)c1nn(-c2ccc(Cl)cc2Cl)c(-c2ccc(Cl)cc2)c1Cn1cncn1 | 44.5 nM |
| Cc1cccc(N2CCN(C(=O)c3nn(-c4ccccc4Cl)c(-c4ccc(Cl)cc4)c3Cn3cncn3)CC2)c1C | 6.09 nM |
| O=C(c1nn(-c2ccc(Cl)cc2Cl)c(-c2ccc(Br)cc2)c1Cn1cncn1)N1CCN(c2cccc(Cl)c2Cl)CC1 | 5.74 nM |
| O=C(c1nn(-c2ccccc2Cl)c(-c2ccc(Cl)cc2)c1Cn1cncn1)N1CCN(c2ccccc2)CC1 | 11.5 nM |
| CN1CCN(C(=O)c2nn(-c3ccccc3Cl)c(-c3ccc(Cl)cc3)c2Cn2cncn2)CC1 | 961 nM |
| CN1CCN(C(=O)c2nn(-c3ccc(Cl)cc3Cl)c(-c3ccc(Br)cc3)c2Cn2cncn2)CC1 | 1340 nM |
| CCN1CCCC1CNC(=O)c1nn(-c2ccc(Cl)cc2Cl)c(-c2ccc(Cl)cc2)c1Cn1cncn1 (stereo not given) | 4020 nM |
| O=C(c1nn(-c2ccc(Cl)cc2Cl)c(-c2ccc(Cl)cc2)c1Cn1cncn1)N1CCN(c2ccccc2)CC1 | 8.88 nM |
| O=C(c1nn(-c2ccc(Cl)cc2Cl)c(-c2ccc(Br)cc2)c1Cn1cncn1)N1CCN(c2ccccc2)CC1 | 12.5 nM |
| O=C(NC1CCCCCC1)c1nn(-c2ccc(Cl)cc2Cl)c(-c2ccc(Cl)cc2)c1Cn1cncn1 | 11.2 nM |

More lines, in order of falling IC50, values ahead:

| IC50 | SMILES |
| --- | --- |
| 901 nM | CN1CCN(C(=O)c2nn(-c3ccccc3Cl)c(-c3ccc(Br)cc3)c2Cn2cncn2)CC1 |
| 878 nM | CCNC1(C(N)=O)CCN(C(=O)c2nn(-c3ccc(Cl)cc3Cl)c(-c3ccc(Cl)cc3)c2Cn2cncn2)CC1 |
| 303 nM | CCN1CCN(C(=O)c2nn(-c3ccccc3Cl)c(-c3ccc(Br)cc3)c2Cn2cncn2)CC1 |
| 285 nM | CCN1CCN(C(=O)c2nn(-c3ccc(Cl)cc3Cl)c(-c3ccc(Br)cc3)c2Cn2cncn2)CC1 |
| 189 nM | O=C(NNC(=O)C1CCCCC1)c1nn(-c2ccc(Cl)cc2Cl)c(-c2ccc(Cl)cc2)c1Cn1cncn1 |
| 126 nM | O=C(NNC(=O)C1(C(F)(F)F)CC1)c1nn(-c2ccc(Cl)cc2Cl)c(-c2ccc(Cl)cc2)c1Cn1cncn1 |
| 63.4 nM | O=C(NCc1ccccn1)c1nn(-c2ccccc2Cl)c(-c2ccc(Br)cc2)c1Cn1cncn1 |
| 60.7 nM | O=C(N[C@H]1CCCC[C@@H]1O)c1nn(-c2ccc(Cl)cc2Cl)c(-c2ccc(Cl)cc2)c1Cn1cncn1 |
| 22.3 nM | O=C(c1nn(-c2ccccc2Cl)c(-c2ccc(Br)cc2)c1Cn1cncn1)N1CCN(c2ncccn2)CC1 |
| 20.5 nM | O=C(NCC1CCCCC1)c1nn(-c2ccc(Cl)cc2Cl)c(-c2ccc(Br)cc2)c1Cn1cncn1 |
| 20.2 nM | CCCCC(CC)CNC(=O)c1nn(-c2ccc(Cl)cc2Cl)c(-c2ccc(Cl)cc2)c1Cn1cncn1 (stereo not given) |
| 18.3 nM | C[C@@H]1CCCC[C@@H]1NC(=O)c1nn(-c2ccc(Cl)cc2Cl)c(-c2ccc(Cl)cc2)c1Cn1cncn1 (single isomer, unassigned) |
| 17.1 nM | C[C@H]1CC[C@@H](NC(=O)c2nn(-c3ccc(Cl)cc3Cl)c(-c3ccc(Cl)cc3)c2Cn2cncn2)CC1 |
| 12.2 nM | O=C(NCC1CCCCC1)c1nn(-c2ccccc2Cl)c(-c2ccc(Cl)cc2)c1Cn1cncn1 |
| 11.9 nM | CCC(C)(C)NC(=O)c1nn(-c2ccccc2Cl)c(-c2ccc(Cl)cc2)c1Cn1cncn1 |
| 11.5 nM | Cc1cccc(N2CCN(C(=O)c3nn(-c4ccc(Cl)cc4Cl)c(-c4ccc(Cl)cc4)c3Cn3cncn3)CC2)c1C |
| 11.4 nM | CC1CCCC(C)N1NC(=O)c1nn(-c2ccc(Cl)cc2Cl)c(-c2ccc(Cl)cc2)c1Cn1cncn1 (stereo not given) |
| 9.15 nM | O=C(NC1(C(F)(F)F)CC1)c1nn(-c2ccccc2Cl)c(-c2ccc(Br)cc2)c1Cn1cncn1 |
| 9.03 nM | O=C(NC1(c2ccc(Cl)cc2)CC1)c1nn(-c2ccccc2Cl)c(-c2ccc(Cl)cc2)c1Cn1cncn1 |
| 8.44 nM | CC(NC(=O)c1nn(-c2ccc(Cl)cc2Cl)c(-c2ccc(Cl)cc2)c1Cn1cncn1)C(C)(C)C (stereo not given) |
| 8.23 nM | O=C(NN1CCCCCC1)c1nn(-c2ccc(Cl)cc2Cl)c(-c2ccc(Br)cc2)c1Cn1cncn1 |
| 8.01 nM | O=C(c1nn(-c2ccccc2Cl)c(-c2ccc(Br)cc2)c1Cn1cncn1)N1CCN(c2ccccc2)CC1 |
| 7.7 nM | CC(C)(NC(=O)c1nn(-c2ccccc2Cl)c(-c2ccc(Cl)cc2)c1Cn1cncn1)c1ccc(Cl)cc1 |

| IC50 | SMILES |
| --- | --- |
| 7.48 nM | O=C(NC1(C(F)(F)F)CCC1)c1nn(-c2ccccc2Cl)c(-c2ccc(Br)cc2)c1Cn1cncn1 |
| 7.4 nM | CC(C)(NC(=O)c1nn(-c2ccc(Cl)cc2Cl)c(-c2ccc(Cl)cc2)c1Cn1cncn1)c1ccccc1 |
| 7.33 nM | O=C(c1nn(-c2ccc(Cl)cc2Cl)c(-c2ccc(Cl)cc2)c1Cn1cncn1)N1CCN(c2cccc(Cl)c2)CC1 |
| 7.22 nM | O=C(c1nn(-c2ccc(Cl)cc2Cl)c(-c2ccc(Br)cc2)c1Cn1cncn1)N1CCN(c2cccc(Cl)c2)CC1 |
| 6.9 nM | O=C(NC1CCCC1)c1nn(-c2ccc(Cl)cc2Cl)c(-c2ccc(Cl)cc2)c1Cn1cncn1 |
| 6.6 nM | O=C(NC1CCCCC1)c1nn(-c2ccccc2Cl)c(-c2ccc(Cl)cc2)c1Cn1cncn1 |
| 6.22 nM | CC(NC(=O)c1nn(-c2ccccc2Cl)c(-c2ccc(Cl)cc2)c1Cn1cncn1)C(C)(C)C (stereo not given) |
| 6 nM | CC(NC(=O)c1nn(-c2ccccc2Cl)c(-c2ccc(Br)cc2)c1Cn1cncn1)C(C)(C)C (stereo not given) |
| 5.81 nM | O=C(NC1(c2ccccc2)CC1)c1nn(-c2ccccc2Cl)c(-c2ccc(Cl)cc2)c1Cn1cncn1 |
| 5.5 nM | O=C(c1nn(-c2ccc(Cl)cc2Cl)c(-c2ccc(Cl)cc2)c1Cn1cncn1)N1CCN(c2cccc(Cl)c2Cl)CC1 |
| 5.11 nM | O=C(NN1CCCCC1)c1nn(-c2ccc(Cl)cc2Cl)c(-c2ccc(Br)cc2)c1Cn1cncn1 |
| 4.9 nM | CC(C)(C)NC(=O)c1nn(-c2ccc(Cl)cc2Cl)c(-c2ccc(Cl)cc2)c1Cn1cncn1 |
| 4.75 nM | O=C(NC1(C(F)(F)F)CC1)c1nn(-c2ccccc2Cl)c(-c2ccc(Cl)cc2)c1Cn1cncn1 |
| 3.8 nM | Cc1cccc(N2CCN(C(=O)c3nn(-c4ccc(Cl)cc4Cl)c(-c4ccc(Br)cc4)c3Cn3cncn3)CC2)c1C |
| 3.77 nM | O=C(NC1CCCCC1)c1nn(-c2ccc(Cl)cc2Cl)c(-c2ccc(Cl)cc2)c1Cn1cncn1 |
| 3.67 nM | CCC(C)(C)NC(=O)c1nn(-c2ccc(Cl)cc2Cl)c(-c2ccc(Br)cc2)c1Cn1cncn1 |
| 3.33 nM | CC(C)(NC(=O)c1nn(-c2ccc(Cl)cc2Cl)c(-c2ccc(Cl)cc2)c1Cn1cncn1)c1ccc(Cl)cc1 |
| 3.31 nM | O=C(NC1(C(F)(F)F)CC1)c1nn(-c2ccc(Cl)cc2Cl)c(-c2ccc(Br)cc2)c1Cn1cncn1 |
| 2.9 nM | CC(C)(C)NC(=O)c1nn(-c2ccc(Cl)cc2Cl)c(-c2ccc(Br)cc2)c1Cn1cncn1 |
| 2.8 nM | O=C(NC1(c2ccc(Cl)cc2)CC1)c1nn(-c2ccc(Cl)cc2Cl)c(-c2ccc(Br)cc2)c1Cn1cncn1 |
| 2.7 nM | O=C(NC1CCCCCC1)c1nn(-c2ccccc2Cl)c(-c2ccc(Br)cc2)c1Cn1cncn1 |
| 2.6 nM | CC(NC(=O)c1nn(-c2ccc(Cl)cc2Cl)c(-c2ccc(Cl)cc2)c1Cn1cncn1)c1ccc(Br)cc1 (stereo not given) |
| 2.2 nM | CC(NC(=O)c1nn(-c2ccc(Cl)cc2Cl)c(-c2ccc(Br)cc2)c1Cn1cncn1)c1ccc(Cl)cc1Cl (stereo not given) |
